Published values collected from several papers.
Each line is one published result; the experiments were not run side by side.
Medium: plasma

system	conditions	Tmax	Structure (SMILES)
male Sprague-Dawley rat	oral, 30 mg/kg	30 min	O=c1cc(-c2ccc(O)c(O)c2)oc2cc(O)cc(O)c12
male Sprague-Dawley rat	oral, 10 mg/kg	4.98 min	CC1(CN)CCN(c2cnc3c(Sc4ccncc4Cl)n[nH]c3n2)CC1
male Sprague-Dawley rat	intravenous, 20 mg/kg	6.6 min	CC(=O)CC(=O)C1CC(C)C(=O)C1=O (centres unmarked)
male rat	oral, 2 mg/kg	78 min	Cc1c(C(=O)O)ccc2c3n(nc12)[C@@H]1[C@H](C3)N(CC2CC2)[C@@]2(C(=O)Nc3cc(Cl)ccc32)[C@H]1c1cccc(Cl)c1F
male Sprague-Dawley rat	oral, 20 mg/kg, fasted	200 min	O=C1CC[C@H](N2Cc3cc(N4CCN(CC5CCN(c6ccc([C@@H]7c8ccc(O)cc8CC[C@@H]7c7ccccc7)cc6)CC5)CC4)ccc3C2=O)C(=O)N1
male Wistar rat	oral, 3 mg/kg	120 min	N#C[C@@]12C[C@@H]1[C@@H](n1cnc3c(N[C@@H](C4CCC4)C4CC4)nc(I)nc31)[C@H](O)[C@@H]2O
Sprague-Dawley rat	oral, 10 mg/kg	27 min	C[C@H]1[C@@H](O)O[C@@H]2O[C@@]3(C)CC[C@H]4[C@H](C)CC[C@@H]1[C@@]24OO3
rat	oral, 3 mg/kg	240 min	Nc1ccc(/C=C/C(=O)NCc2cc3cc(-c4ccc(C(=O)N5CCC(F)(F)CC5)cc4)cc(-c4ccc(F)cc4)c3o2)cn1
male Sprague-Dawley rat	oral, 3 mg/kg	~18 min	CN1Cc2c(N)cccc2C(=O)N1C1CCC(=O)NC1=O (centres unmarked)
male Sprague-Dawley rat	oral, 200 mg/kg, single dose	≤ 5 min	CC(=Nc1ccc(N=Cc2cnccn2)cc1)N(C)C
female Sprague-Dawley rat	oral, 50 mg/kg	30 min	O=C(C=Cc1ccccc1)Nc1cc(-c2ccnc(N3CCC(O)CC3)c2)ccn1
